From PubChem BioAssay AID652204 (Vanderbilt Specialized Chemistry Center, 2013) come the findings set out here.

Activity calls are given as the source filed them. How the calls were made is not given here.

The target in this assay is Metabotropic glutamate receptor 4 (Rattus norvegicus) (UniProt P31423). Nature of the assay: mGlu4 modulation of glutamate calcium response, selectivity assay for mGlu5 silent allosteric modulator project, cell-based, rat, CHO, Gqi5, Fluo4 calcium (AID 652204). Conditions: CHO rmGlu4/Gqi5, Fluo4 calcium mobilization, glutamate CRC. In short, it runs like this:
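Test system: CHO cells expressing rat mGlu4 together with Gqi5; Medium: HBSS buffer with probenecid 2.5 mM, HEPES 20 mM, pH 7.4; Also added: glutamate 9-point series up to 1 mM; Dosing: 10 µM compound, 1% DMSO; Times: 37 °C 60-min dye-loading, compound 20 s, glutamate 80 s; Detection: Fluo4 calcium-dye fluorescence.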
(Calcium assays in cells follow changes in intracellular calcium, usually with a dye or a luminescent sensor.)

Sequence of Metabotropic glutamate receptor 4 (Rattus norvegicus) (P31423 whole entry, looked up): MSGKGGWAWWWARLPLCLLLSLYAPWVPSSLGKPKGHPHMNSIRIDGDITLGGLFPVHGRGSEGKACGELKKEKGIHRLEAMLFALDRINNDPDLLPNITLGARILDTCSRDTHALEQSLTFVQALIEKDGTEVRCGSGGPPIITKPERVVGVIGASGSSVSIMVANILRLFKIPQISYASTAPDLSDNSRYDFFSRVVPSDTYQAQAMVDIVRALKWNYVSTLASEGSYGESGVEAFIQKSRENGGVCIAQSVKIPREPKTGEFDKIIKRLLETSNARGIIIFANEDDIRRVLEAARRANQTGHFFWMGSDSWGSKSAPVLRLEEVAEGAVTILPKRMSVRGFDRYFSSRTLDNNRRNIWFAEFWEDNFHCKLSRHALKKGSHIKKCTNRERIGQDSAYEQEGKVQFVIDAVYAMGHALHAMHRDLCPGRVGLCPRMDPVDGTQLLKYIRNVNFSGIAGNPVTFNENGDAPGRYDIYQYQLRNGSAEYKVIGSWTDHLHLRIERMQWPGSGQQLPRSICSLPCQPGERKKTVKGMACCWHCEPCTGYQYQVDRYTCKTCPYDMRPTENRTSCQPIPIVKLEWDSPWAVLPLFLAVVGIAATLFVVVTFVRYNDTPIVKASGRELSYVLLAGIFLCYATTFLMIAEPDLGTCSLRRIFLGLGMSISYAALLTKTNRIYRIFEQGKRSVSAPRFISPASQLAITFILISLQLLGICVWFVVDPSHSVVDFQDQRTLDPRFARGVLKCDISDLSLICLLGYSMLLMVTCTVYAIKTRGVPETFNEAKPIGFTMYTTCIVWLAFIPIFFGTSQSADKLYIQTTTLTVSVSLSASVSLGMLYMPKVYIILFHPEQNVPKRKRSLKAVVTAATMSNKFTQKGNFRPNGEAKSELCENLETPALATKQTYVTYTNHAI

As for `O=C(c1ccc(C#Cc2cccc(F)c2)cn1)N1CC2CC2C1` (configuration not stated), the “glutamate EC50 in presence of 10 uM compound” value was “inactive”. The fold shift (measured here: glutamate EC50 fold shift, at 10 µM) was found to be 1.23.
